Assay results taken from ChEMBL document CHEMBL4706571, “Structure-activity relationship study of tryptophan-based butyrylcholinesterase inhibitors” (Eur J Med Chem, 2020).
Calls of active or inactive are those of the source.

Columns and labels:
Cholinesterase = Cholinesterase (Homo sapiens, UniProt P06276); assay: Inhibition of human BChE using butyrylthiocholineiodide as substrate measured for 5 mins by Ellman's method
Method in brief: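 Human BChE at about 1 nM was preincubated for 5 min at 20 °C with compound and Ellman's reagent in 0.1 M phosphate buffer, pH 8.0, with 1% final DMSO. The reaction was started with butyrylthiocholine iodide and A412 read for 1 min from initial rates. Activity was corrected by an enzyme-free buffer blank. IC50 was fitted from at least seven concentrations.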

Acetylcholinesterase = Acetylcholinesterase (Homo sapiens, UniProt P22303); assay: Inhibition of human AChE using acetylthiocholine iodide as substrate measured for 5 mins by Ellman's method
Chain of Acetylcholinesterase (P22303 whole entry): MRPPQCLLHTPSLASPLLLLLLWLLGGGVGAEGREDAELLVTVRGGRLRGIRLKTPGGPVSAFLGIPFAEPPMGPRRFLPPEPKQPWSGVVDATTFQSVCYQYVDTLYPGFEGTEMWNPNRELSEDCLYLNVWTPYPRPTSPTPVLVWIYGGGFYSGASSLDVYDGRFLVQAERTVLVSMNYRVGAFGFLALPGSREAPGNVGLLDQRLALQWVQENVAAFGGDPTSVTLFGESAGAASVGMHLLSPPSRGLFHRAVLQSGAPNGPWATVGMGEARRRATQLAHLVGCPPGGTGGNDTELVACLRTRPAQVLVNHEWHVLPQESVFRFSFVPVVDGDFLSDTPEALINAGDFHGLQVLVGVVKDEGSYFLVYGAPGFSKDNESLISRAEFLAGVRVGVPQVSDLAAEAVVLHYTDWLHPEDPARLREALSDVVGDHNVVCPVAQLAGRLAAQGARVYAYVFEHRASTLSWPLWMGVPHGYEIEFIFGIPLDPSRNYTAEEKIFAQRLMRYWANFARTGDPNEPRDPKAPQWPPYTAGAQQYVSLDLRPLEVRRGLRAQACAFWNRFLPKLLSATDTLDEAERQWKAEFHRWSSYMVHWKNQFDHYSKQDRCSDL
Method in brief: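 Human AChE at about 50 pM was preincubated for 5 min at 20 °C with compound (DMSO stock) and Ellman's reagent in 0.1 M phosphate buffer, pH 8.0, with 1% final DMSO. Acetylthiocholine iodide was then added and A412 followed for 1 min. Residual activity = (vi − b)/(vo − b), with b a blank lacking enzyme. IC50 used at least seven concentrations.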

Mus musculus [1] = assay: Cognitive enhancing effect in intraperitoneally dosed C57BL/6J mouse model of scopolamine-induced memory impairment assessed as enhancement of long-term memory retrieval by measuring latency time to find former escape box location in acquisition phase measured on day 12 by Barnes maze test; format: functional, organism-based
Method in brief: (§1)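 C57BL/6J mice, Barnes maze: scopolamine 1 mg/kg s.c. 30 min before first daily trial; compound in 1% Tween 80 i.p. 60 min before, daily during 4-day acquisition (four trials/day, 15-min intervals). Drug-off probe day 5 (short-term) and day 12 (long-term): escape box removed, 90 s exploration, latency to former box location and primary errors recorded. n = 7–9; one-way ANOVA, Dunnett's.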

Mus musculus [2] = assay: Anti-amnesic activity in CD-1 mouse model of scopolamine-induced memory impairment assessed as step-through latency time to enter dark compartment in retention trail on day 2 at 10 to 30 mg/kg, ip administered 60 mins before trail by passive avoidance test; format: functional, organism-based; conditions: dose 10-30 mg/kg
Method in brief: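 CD-1 mice, passive avoidance: scopolamine 1 mg/kg s.c. in 0.9% saline 30 min before trial; test article suspended in 1% Tween 80, i.p. 60 min before trial (controls 1% Tween 80 i.p.). Acquisition trial: 30 s in lit compartment, gate opened, step-through latency to dark chamber recorded; retention trial 24 h later. n = 8–9.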

Mus musculus [3] = assay: Cognitive enhancing effect in C57BL/6J mouse model of scopolamine-induced memory impairment model assessed as escape latency time at 10 to 30 mg/kg, ip administered for 7 days and 60 mins before trail by Morris water maze test relative to control; format: functional, organism-based; conditions: dose 10-30 mg/kg, time 7.0 day
Mus musculus [4] = assay: Cognitive enhancing effect in intraperitoneally dosed C57BL/6J mouse model of scopolamine-induced memory impairment assessed as enhancement of short-term memory retrieval by measuring latency time to find former escape box location in acquisition phase measured on day 5 by Barnes maze test; format: functional, organism-based; method in brief: as §1
[5] = Neurotoxicity in mouse assessed as effect in locomotor activity at 30 mg/kg, ip measured up to 60 mins by rotarod test; format: toxicity, organism-based; conditions: in vivo, 1 h
Method in brief: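 Mice trained 3 consecutive days on rotarod (2 cm rod, 18 rpm); 24 h later dosed i.p. with 30 mg/kg in 1% Tween 80 or vehicle, tested after 60 min at 6, 18 and 24 rpm. Motor impairment defined as failure to stay on for 60 s; expressed as mean time on rod.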

Mus musculus [6] = assay: Cognitive enhancing effect in intraperitoneally dosed C57BL/6J mouse model of scopolamine-induced memory impairment assessed as enhancement of learning abilities and working memory by measuring escape latency time to reach target in acquisition phase measured on day 5 by Barnes maze test; format: functional, organism-based; method in brief: as §1

Chain of Cholinesterase (P06276 whole entry): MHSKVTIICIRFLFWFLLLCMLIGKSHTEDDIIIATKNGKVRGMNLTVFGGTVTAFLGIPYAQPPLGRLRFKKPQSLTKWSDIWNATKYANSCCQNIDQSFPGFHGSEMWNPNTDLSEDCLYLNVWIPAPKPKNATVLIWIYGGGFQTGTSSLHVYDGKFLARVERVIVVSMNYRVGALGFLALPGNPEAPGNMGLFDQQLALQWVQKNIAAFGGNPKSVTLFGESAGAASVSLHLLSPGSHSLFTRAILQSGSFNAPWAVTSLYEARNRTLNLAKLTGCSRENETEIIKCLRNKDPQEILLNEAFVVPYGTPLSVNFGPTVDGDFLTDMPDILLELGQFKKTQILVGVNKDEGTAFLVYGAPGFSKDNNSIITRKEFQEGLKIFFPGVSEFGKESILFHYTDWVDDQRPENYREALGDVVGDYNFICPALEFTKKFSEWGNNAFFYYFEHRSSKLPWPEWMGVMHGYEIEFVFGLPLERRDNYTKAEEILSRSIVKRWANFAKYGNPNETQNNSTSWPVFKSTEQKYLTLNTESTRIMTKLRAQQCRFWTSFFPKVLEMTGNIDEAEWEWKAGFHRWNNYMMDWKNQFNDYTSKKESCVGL

SMILES | IC50 (Cholinesterase) [nM] | other results
CCCCN(CCCC)[C@@H](Cc1c[nH]c2ccccc12)C(=O)N1CCC(Cc2ccccc2)CC1 | 76 | –
CCCCN[C@@H](Cc1c[nH]c2ccccc12)C(=O)NCCC1CCCN(Cc2ccccc2)C1 (mixture of isomers) | 9 | –
CCCCN[C@@H](Cc1c[nH]c2ccccc12)C(=O)NCCC1CCCN(Cc2ccc(OC)cc2)CC1 (mixture of isomers) | 100 | –
CCCCN[C@@H](Cc1c[nH]c2ccccc12)C(=O)NCCC1CCCC(c2ccccc2)C1 (mixture of isomers) | 6.6 | –
CCCCN[C@@H](Cc1c[nH]c2ccccc12)C(=O)NCCC1CCN(Cc2ccccc2)CC1 | 2 | IC50 (Acetylcholinesterase): 25400 nM
CCCCN[C@@H](Cc1c[nH]c2ccccc12)C(=O)NCCC1CCN(CCc2ccccc2)CC1 | 3.8 | –
CCCCN[C@@H](Cc1ccccc1)C(=O)NCCC1CCCCCC1 | 609 | –
CCCCN[C@@H](Cc1c[nH]c2ccccc12)C(=O)NCCC1CCCN(Cc2c(F)c(F)cc(F)c2F)CC1 (mixture of isomers) | 5.9 | –
CCCCN[C@@H](Cc1c[nH]c2ccccc12)C(=O)NCCC1CCN(c2ccccc2)CC1 | 5.6 | –
CCCCN[C@@H](Cc1c[nH]c2ccccc12)C(=O)NCCC1CCCCCC1 | 22 | Activity (Mus musculus [1]): Active; Activity (Mus musculus [2]): inactive; Activity (Mus musculus [3]): inactive; Activity (Mus musculus [4]): inactive; Activity [5]: Non-Toxic; Activity (Mus musculus [6]): inactive
CCCCN[C@@H](Cc1c[nH]c2ccccc12)C(=O)NCCC1CCN(CC2CCN(C)CC2)CC1 | 6600 | IC50 (Acetylcholinesterase): 29700 nM
CCCCN[C@@H](Cc1c[nH]c2ccccc12)C(=O)N1CCCC1c1ccccc1 (stereo partly drawn) | 990 | –
CCCCN[C@@H](CC(C)C)C(=O)NCCC1CCCCCC1 | 36300 | –
CCCCN[C@@H](Cc1c[nH]c2ccccc12)C(=O)NCCC1CCCN(Cc2ccccc2)CC1 (mixture of isomers) | 2.8 | IC50 (Acetylcholinesterase): 16000 nM
